Fewer inactive variants are shown than the library holds.
B1: tRNA (parent)
chain: GUUCCGUUGGCGUAAUGGUAACGCGUCUCCCUCCUAAGGAGAAGACUGCGGGUUCGAGUCCCGUACGGAACG

Variants of: B1
Assay: yeast fitness relative to wild type (ratio to wild type); higher = fitter; tRNA-Arg(CCU), competitive growth, 37 C, YPD
Summary of the method: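 A pool of Saccharomyces cerevisiae strains, each with a tRNA-Arg(CCU) gene variant at the native genomic locus, was competed in YPD at 37°C for 24 hours across six parallel replicates. The variants had been chemically synthesised at a 3% per-site mutation rate over 69 sites, and gene amplicons before and after competition were read by 100-nucleotide paired-end sequencing. Darwinian fitness relative to wild type rested on changes in genotype frequencies. Genotypes required ≥ 100 starting reads, and estimates < 0.5 were set to 0.5.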

Variant | yeast fitness
GUUCCGUUGGCGUAAUGAUAACGCGUCUCCCUCCUAAGGAGAAGACUGCCGGUUCGAGUCCCGUACGGAACG [G18A G50C] | 0.615
GUUCCGUUGGCGUAAUGAUAACGCGUCUCCCUCCUAAGGAGAAGACUGCGGGUUCGAGUCUCGUACGGAACG [G18A C61U] | 0.696
GUUCCGUUGGCGUAAUGAUAACGCGUCUCCCUCCUAAGGAGAAGACUGCGGGUUCGAGUCGCGUACGGAACG [G18A C61G] | 0.681
GUUCCGUUGGCGUAAUGAUAACGCGUCUCCCUCCUAAGGAGAAGACUGCAGGUUCGAGUCUCGUACGGAACG [G18A G50A C61U] | ≤ 0.5
GUUCCGUUGGCGUAAUGAUAACGCGUCUCCCUCCUAAGGACAAGACUGCGGGAUCGAGUCCCGUACGGAACG [G18A G41C U53A] | 0.557
GUUCCGUUGGCGUAAUGAUAACGCGUCUCUCUCCUAAGGACAAGACUGCAGGUUCGAGUCCCGUCCGGAACG [G18A C30U G41C G50A A65C] | ≤ 0.5
GUUCCGUUGGCGUAAUGAUAACGCGUCUCCCUCCUAAGGAGAAGAAUGCGGGUUCGAGUCCCGCACGGAACG [G18A C46A U64C] | 0.535
GUUCCGUUGGCGUAAUGAUAACGCGUCUCCCUCCUAAGGAGAAGACUGCAGGUUCGAGUCCGGUACGGAACG [G18A G50A C62G] | ≤ 0.5
GUUCCGUUGGCGUAAUGAUAACGCGUCUCGCUCCUAUGGAGAAGACUGCGGGUUGGAGUCCCGUACGGAACG [G18A C30G A37U C55G] | ≤ 0.5
GUUCCGUUGGCGUAAUGAUAACGCGUCUCCCUACUCAGGAGAGGACUGCGGGUUGGAGUCCCGUACGGAACG [G18A C33A A36C A43G C55G] | ≤ 0.5
GUUCCGUUGGCGUAAUGAUAACGCGUCUCCCUCUCAAGGAGAAGACUGCGGGUUCGAGUCCCGUACGGAACG [G18A C34U U35C] | ≤ 0.5
GUUCCGUUGGCGUAAUGAUAACGCGUCUCCCUCUUAAGGAGAAGACUGCGGGUUCGAGUCCCGUACAGAACG [G18A C34U G67A] | ≤ 0.5
GUUCCGUUGGCGUAAUGAUAACGCGUCUCCCUUCUAAGGAGAAGACUGCGGGAUAGAGUCCCGUACGGAACG [G18A C33U U53A C55A] | 0.523
GUUCCGUUGGCGUAAUGAUAACGCGUCUCCCUCCUAAGGAGAAAACUGCGGGUUCGAGUCCCGUACGAAACG [G18A G44A G68A] | ≤ 0.5
GUUCCGUUGGCGUAAUGAUAACGCGUCUCCGUCCUAAGGGGAAGACUGUGGCUUCGAGUCCCGUACGGAACG [G18A C31G A40G C49U G52C] | 0.618
GUUCCGUUGGCGUAAUGAUAACGCCUCUCCCUCCUAAGGAGAAGACUGCGGGUUCGAGUCCCGUACGGCACG [G18A G25C A69C] | 0.519
GUUCCGUUGGCGUAAUGAUAACACGUCUCCCUACUAAGGAGAAGACUGCGGGUUCGAGUCCCGUCCGGAACG [G18A G23A C33A A65C] | 0.624
GUUCCGUUGGCGUAAUGAUAACGCAUCUCCCUCCUAAGGAGAAGACUGUGGGUUCGAGUCCUGUACGGAACG [G18A G25A C49U C62U] | ≤ 0.5
GUUCCGUUGGCGUAAUGAUAACGCGUCUCCCUCCUAAGGAAAAGACUGCGGGUUCGAGUCCCGUAGGGAACG [G18A G41A C66G] | ≤ 0.5

Variant | yeast fitness
GUUCCGUUGGCGUAAUGAUAACGCGUCUCUCUCCUAAGGAGAAGACUGCGGGUUCGCGUCCCGUACGGAACG [G18A C30U A57C] | ≤ 0.5
GUUCCGUUGGCGUAAUGAUAACGCGUCUCCCUCAUAAGGAGAAGAUUGCGGGUUCGAGUCCCGUACGGAACG [G18A C34A C46U] | 0.692
GUUCCGUUGGCGUAAUGAUAACGCGUCUCCGUCCUAAGGGGAAGACUGCGGCUUCGAGUCCCGUACGGAACG [G18A C31G A40G G52C] | ≤ 0.5
GUUCCGUUGGCGUAAUGAUAACGCGUCUCCCUCCUAAGGAGAAGACUGGGGGUUCGAGUGCCGUACGGAACG [G18A C49G C60G] | ≤ 0.5
GUUCCGUUGGCGUAAUGAUAACGCGUCUCUCUCCUAAGGAGAAGACUGCGGGUUCGAGUCCCGUACGGAACG [G18A C30U] | 0.709
GUUCCGUUGGCGUAAUGAUAACGCGUCUCCCUCUUAAGGAGACGAGUGCGGGUUCGAGUCCCGUACGGAACG [G18A C34U A43C C46G] | ≤ 0.5
GUUCCGUUGGCGUAAUGAUAACGCGUCUCCCUCGUAAGGAGAAGACUGCGGGUCCGAGUCCCGUACGGAACG [G18A C34G U54C] | ≤ 0.5
GUUCCGUUGGCGUAAUGAUAACGCGUCUCCCUCCUAAGGAGAAGACUGCGGGUUUCAGUCCCGUACGGAGCG [G18A C55U G56C A70G] | ≤ 0.5
GUUCCGUUGGCGUAAUGAUAACGCGUCUCCCUGGUAAGGAGAAGACUGCGGGUUCGAGUCCCGUACGGAACG [G18A C33G C34G] | ≤ 0.5
GUUCCGUUGGCGUAAUGAUAACGCGUCUCCCUCAUAAGGAGAAGACCGCGGGUUCGAGUCCCGUACGGAACG [G18A C34A U47C] | ≤ 0.5
GUUCCGUUGGCGUAAUGAUAACGCGUCUCCAUCCUAAGGAGAAGACUGCGGGUUCCAGUCCCGUACGGAACG [G18A C31A G56C] | ≤ 0.5
GUUCCGUUGGCGUAAUGAUAACGCGUCUCCCUUCUAAGGAGGAGACUGCGGGUUCGAGUCCCGUACGGAACG [G18A C33U A42G] | 0.54
GUUCCGUUGGCGUAAUGAUAACGCGUCUCCAUCCUAAGGAGAAGACUGCGGGUUCCAGUCCCGUCCGGAACG [G18A C31A G56C A65C] | ≤ 0.5
GUUCCGUUGGCGUAAUGAUAACGCGUCUCCCUUCUAAGGAGGAGACUGCGGGUUCGAGUGCGGUACGGAACG [G18A C33U A42G C60G C62G] | ≤ 0.5
GUUCCGUUGGCGUAAUGAUAACGCGUCUCUCUCCUAAGGACAAGACUGCGGGUUCGAGUCCCGUACGGAACG [G18A C30U G41C] | ≤ 0.5
GUUCCGUUGGCGUAAUGAUAACGCGUCUCUCUCCUAAGGACAAGACUGCAGGUUCGAGUCCCGUACCGAACG [G18A C30U G41C G50A G67C] | 0.666
GUUCCGUUGGCGUAAUGAUAACGCGUCUCACUCCUAAGGAGAAGACUGCGGGUUCGAAUCCCGUACGUAACG [G18A C30A G58A G68U] | ≤ 0.5
GUUCCGUUGGCGUAAUGAUAACGCGUCUCCCUCUUAAGCAGAAGACUGCGGGUUCGAGUCCCGUACGGAACG [G18A C34U G39C] | ≤ 0.5
GUUCCGUUGGCGUAAUGAUAACGCGUCUCCCUCCUAAGGAGAAGAGUGCGGGUUCGAGUCCCGUUCGGAACG [G18A C46G A65U] | 0.697
